Source: ChEMBL document CHEMBL5500386, “Design, synthesis and bioactivity evaluation of 4-hydroxycoumarin derivatives as potential anti-inflammatory agents against acute lung injury and colitis” (Eur J Med Chem, 2024)
Calls of active or inactive are those of the source. No cut-off for these calls is given here.

Tests used:
Mus musculus [1] = test: Protection against LPS-induced C57BL/6 mouse model of acute lung injury assessed as reduction in immune markers in lungs at 20 mg/kg, po administered 3 times for every 12 hrs followed by LPS stimulation at 5 mg/kg and measured after 6 hrs by H and E staining based analysis; type: functional, organism-based; details: time 30.0 hrs
Outline: (§1)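 LPS-induced ALI in C57BL/6 mice: 20 mg/kg orally three times at 12 h intervals, then intratracheal LPS 5 mg/kg, killed at 6 h. Lungs paraffin-embedded, cut into 5 μm sections and H&E stained. Viewed at ×20.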

[2] = AUC (0 to t) in male Sprague-Dawley rat at 10 mg/kg, po measured upto 24 hrs by triple quadrupole mass spectrometric analysis; type: ADME, organism-based; details: in vivo
Outline: (§2)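 Male SD rats (8 weeks, 200 g ± 20 g), n = 3 per route. Oral: 10 mg/kg by gavage in 0.05 % DMSO/normal saline, tail-vein blood at 13 times from 10 min to 24 h. IV: 1 mg/kg tail vein in 5 % DMSO/30 % PEG400/65 % saline, 14 samples from 5 min to 24 h. Heparinised plasma precipitated with acetonitrile containing internal standard. Non-compartmental analysis on mean concentrations.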

[3] = test system: TGF-beta-activated kinase 1 (MAP3K7); test: Inhibition of TAK1 (unknown origin) at 10 uM relative to control; details: Homo sapiens
Mus musculus [4] = test: Antiinflammatory activity in DSS-induced male C57BL/6 mouse model of inflammatory bowel disease assessed as inhibition of IL-6 release in plasma at 20 mg/kg, IG administered with compound and DSS for 7 days followed by DSS replacement with distilled water for 3 days; type: functional, organism-based; details: time 10.0 day
[5] = AUC (0 to t) in male Sprague-Dawley rat at 1 mg/kg, iv measured upto 24 hrs by triple quadrupole mass spectrometric analysis; type: ADME, organism-based; details: in vivo; outline: as §2
Mus musculus [6] = test: (§3) Protection against LPS-induced C57BL/6 mouse model of acute lung injury assessed as reduction in thickening of the alveolar septum at 20 mg/kg, po administered 3 times for every 12 hrs followed by LPS stimulation at 5 mg/kg and measured after 6 hrs by immunohistochemical staining based analysis; type: functional, organism-based; details: time 30.0 hrs
Outline: (§4)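 LPS-induced ALI in C57BL/6 mice: 20 mg/kg orally three times at 12 h intervals, then intratracheal LPS 5 mg/kg, lungs taken at 6 h. F4/80 IHC: xylene deparaffinisation, citrate pH 6 retrieval for 25 min, primary antibody at 4 °C for 12 h, secondary 1:2000, DAB and hematoxylin. Viewed at ×20.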

[7] = AUC (0 to infinity) in male Sprague-Dawley rat at 1 mg/kg, iv measured upto 24 hrs by triple quadrupole mass spectrometric analysis; type: ADME, organism-based; details: in vivo; outline: as §2
Mus musculus [8] = test: Protection against LPS-induced C57BL/6 mouse model of acute lung injury assessed as reduction in interstitial edema in lungs at 20 mg/kg, po administered 3 times for every 12 hrs followed by LPS stimulation at 5 mg/kg and measured after 6 hrs by immunohistochemical staining based analysis; type: functional, organism-based; details: time 30.0 hrs; outline: as §4
[9] = Acute toxicity in male ICR mouse assessed as histopathological changes in kidney at 500 to 1000 mg/kg, po administered daily for 10 days by H and E staining based analysis; type: organism-based; details: in vivo, 240 h, dose 500-1000 mg/kg, time 10 day
Outline: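 Male ICR mice (8 weeks, 30 g ± 2 g), acclimatised 1 week, randomised into 1000 mg/kg, 500 mg/kg and untreated control groups (n = 24 total). Dosed by daily gavage, compound dissolved in 0.5 % DMSO then added to normal saline. Body weight and behaviour recorded daily. Euthanised after 10 days; heart, liver, spleen, lung and kidney examined by H&E staining.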

Mus musculus [10] = test: Antiinflammatory activity in DSS-induced male C57BL/6 mouse model of inflammatory bowel disease assessed as reduction in F4/80 positive cell population in intestine at 20 mg/kg, IG administered with compound and DSS for 7 days followed by DSS replacement with distilled water for 3 days by immunohistochemistry staining based analysis; type: functional, organism-based; details: time 10.0 day
Outline: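 DSS colitis in C57BL/6 mice (2.5 % DSS for 7 days, then water for 3 days), 20 mg/kg po daily in DMSO/CMC-Na, n = 6. Colon fixed in 4 % formaldehyde. For IHC: deparaffinised in xylene, antigen retrieval by boiling in citrate buffer pH 6 for 25 min, primary antibody at 4 °C for 12 h, secondary 1:2000, then DAB with hematoxylin counterstain.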

[11] = AUC (0 to infinity) in male Sprague-Dawley rat at 10 mg/kg, po measured upto 24 hrs by triple quadrupole mass spectrometric analysis; type: ADME, organism-based; details: in vivo; outline: as §2
J774.A1 [12] = test: Antiinflammatory activity in LPS-induced mouse J774.a1 cells assessed as inhibition of IL-6 production at 10 uM pretreated for 2 hrs followed by LPS stimulation and measured after 30 mins by ELISA relative to control; type: functional; details: time 2.5 hrs
Outline: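 J774A.1 cells (DMEM, 10 % FBS, 37 °C) treated with 10 μM compound or 4-HC for 2 h, then LPS. After 30 min, IL-6 in medium measured by ELISA. Result is % inhibition, mean ± SEM of three independent experiments.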

Mus musculus [13] = test: as §3, with “destruction” for “thickening”, “cell structure” for “septum”; type: functional, organism-based; details: time 30.0 hrs; outline: as §4
THP-1 = test: Antiinflammatory activity in LPS-induced human THP-1 cells assessed as inhibition of IL-6 production pretreated for 30 mins followed by LPS stimulation and measured after 24 hrs by ELISA; type: functional, cell-based
Outline: (§5)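 Cells pretreated 30 min with a gradient of concentrations (2.5–10 μM range) or DMSO, then given LPS 0.5 μg/mL for 24 h. IL-6 in medium measured by ELISA and normalised to living cell number by MTT. Expressed as % of the LPS group, mean ± SEM of triplicates. IC50 taken from the concentration-response.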

Mus musculus [14] = test: Protection against LPS-induced C57BL/6 mouse model of acute lung injury assessed as reduction in interstitial edema in lungs at 20 mg/kg, po administered 3 times for every 12 hrs followed by LPS stimulation at 5 mg/kg and measured after 6 hrs by H and E staining based analysis; type: functional, organism-based; details: time 30.0 hrs; outline: as §1
J774.A1 [15] = test: Antiinflammatory activity in LPS-induced mouse J774.A1 cells assessed as inhibition of IL-6 production pretreated for 30 mins followed by LPS stimulation and measured after 24 hrs by ELISA; type: functional, cell-based; outline: as §5
Mus musculus [16] = test: Antiinflammatory activity in DSS-induced male C57BL/6 mouse model of inflammatory bowel disease assessed as normal appearance of crypt cells at 20 mg/kg, IG administered with compound and DSS for 7 days followed by DSS replacement with distilled water for 3 days by H and E staining based analysis; type: functional, organism-based; details: time 10.0 day
Mus musculus [17] = test: Antiinflammatory activity in DSS-induced male C57BL/6 mouse model of inflammatory bowel disease assessed as increase in body weight at 20 mg/kg, IG administered with compound and DSS for 7 days followed by DSS replacement with distilled water for 3 days; type: functional, organism-based; details: time 10.0 day
J774.A1 [18] = test: Cytotoxicity against mouse J774.A1 cells assessed as reduction in cell viability at 10 uM measured after 24 hrs by MTT assay; type: toxicity, cell-based; details: j774.a1, 24 h
Outline: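 J774A.1 cells seeded and incubated 24 h, then exposed to 10 μM compound for 24 h. MTT (5.0 mg/mL) added as 10 % for 4 h, formazan dissolved in DMSO with 30 min shaking, absorbance read at 490 nm. Expressed as % of control.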

For `CC(=O)N1CCN(CCOc2cc(=O)oc3ccccc23)CC1`, the Activity (Mus musculus [1]) was “Active”, the AUC(0-t) at 24 h [2] was 2670 ng·h/mL and the inhibition [3] was 1.05%. The Activity (Mus musculus [4]) was “Active”, the AUC(0-t) at 24 h [5] was 929 ng·h/mL and the Activity (Mus musculus [6]) was “Active”. For the same compound, the AUC(0-inf) [7] was 1020 ng·h/mL, the Activity (Mus musculus [8]) was “Active” and the Activity [9] was “Non-Toxic”. The Activity (Mus musculus [10]) was “Active”, the AUC(0-inf) [11] was 3260 ng·h/mL and the inhibition at 10 µM (J774.A1 [12]) was 51.6%. The Activity (Mus musculus [13]) was “Active”, the IC50 (THP-1) was 6.51 µM and the Activity (THP-1; time 24.5 hrs) was “Dose-Dependent Effect”. For the same compound, the Activity (Mus musculus [14]) was “Active”, the IC50 (J774.A1 [15]) was 4.57 µM and the Activity (J774.A1 [15]; time 24.5 hrs) was “Dose-Dependent Effect”. For the same compound, the Activity (Mus musculus [16]) was “Active”, the Activity (Mus musculus [17]) was “Active” and the Activity (J774.A1 [18]) was “Non-Toxic”.
